This assay is described as follows: green-channel fluorescence of compounds in CCRF-Adr cells – cell-based, 488/530 nm, flow cytometry, artefact control for ABC transporter inhibitor project, confirmation (AID 1483). Particulars: compound autofluorescence 488/530 nm, at 6.6 µM, active compounds read high. The method, boiled down:
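Test system: drug-resistant CCRF-Adr cells; Quantity: 3 million cells per mL, final in well; Benchmarks: DMSO control wells; Incubation: 10 min rotation at 25 °C; Compound: single test compound dose, 6.6 µM final; Probe or stimulus: no JC-1 substrate added, compound fluorescence only; Technique: flow cytometry, median green fluorescence at 530 ± 20 nm.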

In PubChem BioAssay AID1483 (NMMLSC, 2009) one finds fluorescence data, which are given here for one molecule.

The list shows a part of the results. Unmarked numbers belong to inactive results.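 The calls were made as follows: active = fluorescence beyond the plate control mean plus 3 SD, with a fluorescence-to-maximum score over 2 (cut at about 25 in these data); inactive = the rest.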

For `COC(=O)COc1cc(C)cc2oc(=O)c3c(c12)CCCC3`, the fluorescence was 2.91.
